# Screening data: PubChem BioAssay, several laboratories
# Most compounds without a hit are left out; they make up all but 2.2% or so of the library.
# UBC9 SUMO inh: inhibitors of human SUMOylation (UBC9). P63279. 0.36% of 290,000 active. HTRF SUMOylation assay, SAE1/SAE2 + UBC9, in vitro. inhibition, % at 35 µM. AID 2006; in the data active means inhibition above about 50%, passing the limit was not always enough; inconclusive means no clear call, values can overlap the other calls
# Rin1 Abl inh: human Rin1-Abl interaction inhibition | TR-FRET Rin1/Abl binding, biochemical | P00519+Q13671 | 0.4% of 360,000 active | inhibition, % at 7.35 µM | AID 588664; in the data active means inhibition above about 5%, passing the limit was not always enough
# Target sequence (P00519 whole entry, looked up): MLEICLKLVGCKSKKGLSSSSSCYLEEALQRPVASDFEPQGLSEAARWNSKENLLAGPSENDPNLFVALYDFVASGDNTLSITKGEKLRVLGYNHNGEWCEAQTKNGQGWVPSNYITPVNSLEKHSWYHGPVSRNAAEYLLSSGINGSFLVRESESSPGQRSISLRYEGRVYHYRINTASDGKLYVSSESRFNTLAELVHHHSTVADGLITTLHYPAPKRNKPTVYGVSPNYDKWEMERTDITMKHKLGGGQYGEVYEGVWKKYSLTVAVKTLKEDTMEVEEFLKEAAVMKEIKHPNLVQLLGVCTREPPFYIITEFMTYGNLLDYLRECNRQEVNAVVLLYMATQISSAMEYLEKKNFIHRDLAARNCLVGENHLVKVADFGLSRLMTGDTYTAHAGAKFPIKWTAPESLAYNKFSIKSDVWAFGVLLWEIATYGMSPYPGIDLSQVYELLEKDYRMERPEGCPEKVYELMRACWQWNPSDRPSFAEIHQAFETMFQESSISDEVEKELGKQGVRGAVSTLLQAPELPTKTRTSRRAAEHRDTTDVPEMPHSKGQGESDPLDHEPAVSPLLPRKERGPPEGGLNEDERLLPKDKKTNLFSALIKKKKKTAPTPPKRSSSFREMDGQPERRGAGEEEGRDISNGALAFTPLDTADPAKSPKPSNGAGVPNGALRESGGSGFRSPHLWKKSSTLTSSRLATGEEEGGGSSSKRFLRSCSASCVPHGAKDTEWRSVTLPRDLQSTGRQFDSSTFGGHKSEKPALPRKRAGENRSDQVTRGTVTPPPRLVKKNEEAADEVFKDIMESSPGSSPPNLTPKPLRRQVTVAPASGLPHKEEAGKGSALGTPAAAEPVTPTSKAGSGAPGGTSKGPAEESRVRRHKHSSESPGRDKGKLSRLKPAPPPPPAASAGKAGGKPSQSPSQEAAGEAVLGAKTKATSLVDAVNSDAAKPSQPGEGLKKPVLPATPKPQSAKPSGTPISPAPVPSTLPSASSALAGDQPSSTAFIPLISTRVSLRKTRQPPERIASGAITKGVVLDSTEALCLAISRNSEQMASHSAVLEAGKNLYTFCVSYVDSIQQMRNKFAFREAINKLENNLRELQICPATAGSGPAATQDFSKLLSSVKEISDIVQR
# Target sequence (Q13671 whole entry, looked up): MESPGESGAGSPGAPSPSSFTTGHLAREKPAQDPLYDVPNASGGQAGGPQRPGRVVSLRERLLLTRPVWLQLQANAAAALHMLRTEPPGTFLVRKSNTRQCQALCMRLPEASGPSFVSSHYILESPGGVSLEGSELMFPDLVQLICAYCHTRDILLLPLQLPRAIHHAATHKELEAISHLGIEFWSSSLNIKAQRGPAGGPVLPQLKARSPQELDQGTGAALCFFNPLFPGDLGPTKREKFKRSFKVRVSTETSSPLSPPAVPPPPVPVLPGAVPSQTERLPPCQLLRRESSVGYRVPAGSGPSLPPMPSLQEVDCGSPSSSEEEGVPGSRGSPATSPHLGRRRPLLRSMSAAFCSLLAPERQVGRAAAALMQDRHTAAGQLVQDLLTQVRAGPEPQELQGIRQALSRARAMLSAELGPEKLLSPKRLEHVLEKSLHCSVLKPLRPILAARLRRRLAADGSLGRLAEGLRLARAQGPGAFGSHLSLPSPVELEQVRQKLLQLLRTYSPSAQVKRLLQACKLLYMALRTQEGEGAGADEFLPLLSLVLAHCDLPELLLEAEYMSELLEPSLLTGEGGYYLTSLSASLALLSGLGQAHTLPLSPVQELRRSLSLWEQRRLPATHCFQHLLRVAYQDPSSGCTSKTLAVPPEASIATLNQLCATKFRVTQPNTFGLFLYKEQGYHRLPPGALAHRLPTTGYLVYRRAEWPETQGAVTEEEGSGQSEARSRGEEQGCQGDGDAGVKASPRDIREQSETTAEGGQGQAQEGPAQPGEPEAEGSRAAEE
# Apaf1 inhib: inhibitors of human Apaf-1 apoptosome; AID 489030; reconstituted apoptosome caspase-3 activity, DEVD-Rh110 fluorescence; inhibition, % at 20 µM; 0.71% of 330,000 active; active means inhibition of at least 40% at 20 µM
#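 Material: reconstituted apoptosome with Apaf-1, cytochrome c, caspase-9, procaspase-3, dATP. Technique: Rh110 fluorescence intensity. Buffer or medium: pH 7.5 Hepes buffer with CHAPS, BSA, DTT. Times: 30 min plus 50 min, RT.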
# PAD4 FP inh: inhibitors of human PAD4. recombinant PAD4, RCA probe fluorescence polarization. Q9UM07. inhibition, % at 6.36 µM. 0.41% of 330,000 active. AID 485272;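 active means percent inhibition above a cutoff equal to the mean of all tested compounds plus 3 SD, cut at about 15% in these data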
# GSTO1 inh: blocks human GSTO1 in RBBP9 counter-screen; P78417; recombinant GSTO1, activity-based probe fluorescence polarization; inhibition, % at 5.96 µM; 1.1% of 300,000 active; AID 1974;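 active means inhibition above the campaign mean inhibition plus 3 SD, cut at about 35% in these data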
# UBC13 inh: blocks human UBC13 polyubiquitin chain formation | P61088 | TR-FRET | inhibition, % at 20 µM | 0.47% of 330,000 active; in the data active means inhibition above about 45%, passing the limit was not always enough; inconclusive means no clear call, values can overlap the other calls
# Casp3 UBC13 ctr: counter-screen for UBC13 inhibitors: human caspase-3 inhibition. AID 488856. 4% of 1,400 active. inhibition, % at 20 µM. Recombinant caspase-3, Caspase-Glo 3/7 luminescence, 60 min. shares compounds with UBC13 inh;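 active means mean inhibition across replicates above about 26%, limit read from the data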
# UBC13 conf: human UBC13 polyubiquitin inhibition, confirmed | shares compounds with UBC13 inh | UBC13 polyubiquitination, TR-FRET, biochemical | inhibition, % at 10 µM | 68% of 1,400 active | AID 488859; in the data active means inhibition above about 45%; inconclusive means no clear call, values can overlap the other calls
# A number is an active result; – = inactive; ? = inconclusive; · = not tested or not shown.
SMILES,UBC9 SUMO inh,Rin1 Abl inh,Apaf1 inhib,PAD4 FP inh,GSTO1 inh,UBC13 inh,Casp3 UBC13 ctr,UBC13 conf
CCc1ccc([C@H]2[C@@H]3C(=O)C[C@@H]4C(=O)N(Cc5ccccc5)C(=O)[C@@H]4[C@@H]3CN2S(=O)(=O)c2ccc(C)cc2)cc1,·,–,·,·,·,·,·,·
CSCc1ccc(C(=O)OCc2nc3ccccc3s2)o1,·,–,–,–,·,–,·,·
C=CCn1c(SCc2ccc(Cl)cc2)nc2cc(C(=O)N3CCC(C(N)=O)CC3)ccc2c1=O,–,–,–,–,–,57,–,48
Cc1nc(N)c2c(Cc3cccc4ccccc34)nn(C(C)(C)C)c2n1,·,–,–,–,–,74,–,–
Cn1c(N)c(C(=O)COC(=O)/C=C/c2ccccc2F)c(=O)n(C)c1=O,·,–,–,–,·,–,·,·
CC(C)(C)c1ccc(S(=O)(=O)NC(=O)C2(C)CCN2C(=O)Cc2cccs2)cc1 (configuration not stated),·,–,·,·,·,·,·,·
O=C(NCC1CCN(Cc2ccccc2F)CC1)C1CCCN(c2ncnc3c2nc2n3CCCCC2)C1 (configuration not stated),–,–,–,–,–,47,–,60
O=C(COC(=O)c1nc(Cl)c(Cl)c(Cl)c1Cl)NCc1ccccc1,·,–,–,–,·,–,·,·
O=C(Cn1cc(C(=O)c2cccs2)c2ccccc21)NC1CCCCC1,–,–,–,–,–,61,–,–
Cc1ccc(NC(=O)CSc2nc3ccccc3c(=O)n2CCCC(=O)NCCCN2CCOCC2)cc1C,–,–,–,–,–,47.9,–,54.9
COc1cccc(-c2c(-c3cc(OC)cc(OC)c3)n(C)c3ccc(-c4ccc(OC)nc4)cc23)c1,·,–,–,–,·,46,–,?
COc1cc(/C=N/Nc2ccc([N+](=O)[O-])cc2S(=O)(=O)N2CCOCC2)cc(OC)c1OC,–,–,–,–,–,–,·,·
CCOC(=O)C1Nc2ccc(Br)cc2C2C=CCC12 (configuration not stated),–,–,–,–,–,–,·,·
CCN1CCN(c2ccc(NC(=O)c3ccccc3F)cc2Cl)CC1,–,–,–,–,–,–,·,·
COc1ccc(Oc2c(OC)cc([N+](=O)[O-])c3ncccc23)cc1,·,–,·,·,·,·,·,·
O=C1CC(N2CCN(S(=O)(=O)c3ccccc3F)CC2)C(=O)N1c1ccccc1F (configuration not stated),·,–,·,·,·,·,·,·
COc1ccc2sc(N(CCCN(C)C)C(=O)c3ccc(S(=O)(=O)N(C)Cc4ccccc4)cc3)nc2c1,·,–,–,–,–,48,–,93
O=[N+]([O-])c1ccc(Oc2ccc(S(=O)(=O)Nc3ccccc3)cc2)cc1,–,–,–,–,–,–,·,·
Cn1c(=O)c2c(ncn2Cc2ccc(Cl)cc2)n(C)c1=O,–,–,–,–,–,57,–,53
Cn1c(SCC(=O)NCc2ccc(F)cc2)ncc(C(=O)Nc2ccccc2)c1=O,·,–,–,–,–,60,87,53
CCN1CCN(CCCNC(=O)c2ccc(/C=C3/Sc4ccccc4N(Cc4ccccc4F)C3=O)cc2)CC1,–,–,–,–,–,46.5,–,53.9
COc1ccc(-c2cc3c(=O)n(CC(=O)Nc4cccc(Cl)c4)ncn3n2)cc1,–,–,–,–,–,–,·,·
C#CCOCCOCCOCCNc1nc(N2CCN(C(=O)[C@H](CCCCN)n3cc([C@@H](N)CC(C)C)nn3)CC2)nc(N2CCN(C(=O)[C@H](CCCCN)n3cc([C@@H](N)CC(C)C)nn3)CC2)n1,–,–,–,–,–,77.2,–,84.1
O=C(/C=C/[C@H]1O[C@@H](n2cnc3c(NC(=O)c4ccccc4)ncnc32)[C@H](O)[C@@H]1O)NCC1CCCO1 (some centres not stated),·,–,·,·,·,·,·,·
COc1ccccc1NC(=O)c1c(N=Cc2ccccc2O)cnn1C,–,·,–,–,–,87,–,96
SMILES,UBC9 SUMO inh,Rin1 Abl inh,Apaf1 inhib,PAD4 FP inh,GSTO1 inh,UBC13 inh,Casp3 UBC13 ctr,UBC13 conf
Cn1c(SCC(=O)NCc2ccc3c(c2)OCO3)ncc(C(=O)Nc2ccc(F)cc2)c1=O,·,–,–,–,–,50,86,–
COc1ccc2cc3cc(C(=O)Nc4ccccc4N4CCN(C)CC4)oc3nc2c1,–,–,–,–,–,68,–,–
CC[C@H](C)[C@H]1CNC(=S)N1CC1CCN(CCCC2CCCC2)CC1,·,–,·,·,·,·,·,·
CCc1nnc(NC(=O)c2ccc3c(=O)n4c(nc3c2)CCC4)s1,·,–,·,·,·,·,·,·
O=C(CSC1=NS(=O)(=O)c2ccccc21)Nc1ccccc1,–,–,–,–,–,47,–,–
C#CCOCCOCCOCCNc1nc(N2CCN(C(=O)[C@H](CCCCN)n3cc(CN)nn3)CC2)nc(N2CCN(C(=O)[C@H](CCC(=O)O)n3cc([C@@H](N)CCCCN)nn3)CC2)n1,·,–,–,–,·,105.1,–,113.7
NC(=O)c1nsc(C(=O)N(c2ccccc2)C(C(=O)NCc2ccc(F)cc2)c2ccc(O)cc2)c1N (configuration not stated),–,–,–,–,–,–,·,·
COc1ccc(C(C)=O)cc1COC(=O)CCNS(=O)(=O)c1ccc(C)c(C)c1,·,–,–,–,–,–,·,·
CCCCN(C=O)c1c(CC)nc2ccc(C(=O)N3CCN(C(C)=O)CC3)cn12,·,–,·,·,·,·,·,·
NS(=O)(=O)c1ccc(NC(=O)N2c3ccccc3Sc3ccccc32)cc1,–,–,–,–,–,46,–,–
CC(C)C(=O)Nc1cccc(S(=O)(=O)NC2=NCCC2)c1,·,–,·,·,·,·,·,·
O=C(CCCn1c(=S)[nH]c2ccsc2c1=O)NCCc1ccccc1,–,–,–,–,–,56,–,?
COc1ccc(/C=N/NC(=O)c2nn(-c3ccc(C)c(C)c3)c(=O)c3ccccc23)cc1,–,–,–,–,–,–,·,·
CSc1ccccc1NC(=O)COC(=O)c1cnc(C)cn1,·,–,–,–,·,–,·,·
O=C(O)C1=NN(c2ccccc2)C(=O)CC1,–,–,–,–,–,–,·,·
CCCCCCCCOC(=O)c1c(CSC(=N)N)n(C)c2cc(Br)c(OC(C)=O)cc12,–,–,–,–,–,96,–,114
Cc1cccc(NC(=O)Nc2cccc3ccccc23)c1,–,–,–,–,–,–,·,·
CCC(=O)NC(=S)NNC(=O)c1ccc(OC)cc1,–,–,–,–,–,81,–,86
CCCCN1C(=N)N([C@@H](CCC)CN2CCC[C@H]2CN2C(N)=NC[C@@H]2Cc2ccccc2)C[C@H]1Cc1ccccc1,·,–,–,–,·,54,–,–
CCN(CC)CCNC(=O)c1c(C)n(-c2ccccc2)c2cc(Br)c(OC)cc12,–,–,–,–,–,52,–,79
O=C(N/N=C1\CCCc2ccccc21)c1ccccc1Cl,–,–,–,–,–,–,·,·
